Like-named read-outs stand apart in the source and are kept apart here.
Experiments:
TTR [1] = target: T1, TTR (Homo sapiens, UniProt P02766); assay: Surface plasmon resonance; type: binding; details: SPR
TTR [2] = target: T1, TTR; assay: Fluorescence polarization; details: competitive displacement of probe 1, apparent binding constant
How it was run: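 Competitive displacement of the fluorescent probe from the TTR thyroxine-binding pocket under physiological conditions. The test compound is titrated from 0.01 to 50 μM, and fluorescence polarization is read at excitation 485 nm and emission 525 nm. The dose-dependent drop in polarization is fitted to give the apparent binding constant, Kapp. Run in triplicate; SD reported.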

serum TTR = serum TTR (Homo sapiens, UniProt P02766); assay: Stabilization of human serum TTR against acid-mediated denaturation; type: biochemical; details: 50 μM compound, acid treatment 72 hours
COX-1 = COX-1 (Homo sapiens, UniProt P23219); assay: COX-1 enzymatic inhibition; type: biochemical; details: read-out: COX-1 inhibition
AC16 cells = assay: Inhibition of V122I TTR cytotoxicity towards AC16 cells; type: cell-based, human; details: TTR and ligands 8 μM
IMR-32 cells = assay: Inhibition of WT-TTR cytotoxicity towards IMR-32 neuroblastoma cells; type: cell-based, human; details: fig. S8B
human wild type TTR = human wild type TTR (Homo sapiens, UniProt P02766); assay: Isothermal titration calorimetry; details: two-site binding model; for Kd: ITC
TTR [3] = target: T1, TTR; assay: Acid-mediated TTR amyloidogenesis; type: biochemical; details: kinetic aggregation assay over 5 days, TTR 3.6 μM, ligand 3.0 μM

Chain of COX-1 (P23219 24-599): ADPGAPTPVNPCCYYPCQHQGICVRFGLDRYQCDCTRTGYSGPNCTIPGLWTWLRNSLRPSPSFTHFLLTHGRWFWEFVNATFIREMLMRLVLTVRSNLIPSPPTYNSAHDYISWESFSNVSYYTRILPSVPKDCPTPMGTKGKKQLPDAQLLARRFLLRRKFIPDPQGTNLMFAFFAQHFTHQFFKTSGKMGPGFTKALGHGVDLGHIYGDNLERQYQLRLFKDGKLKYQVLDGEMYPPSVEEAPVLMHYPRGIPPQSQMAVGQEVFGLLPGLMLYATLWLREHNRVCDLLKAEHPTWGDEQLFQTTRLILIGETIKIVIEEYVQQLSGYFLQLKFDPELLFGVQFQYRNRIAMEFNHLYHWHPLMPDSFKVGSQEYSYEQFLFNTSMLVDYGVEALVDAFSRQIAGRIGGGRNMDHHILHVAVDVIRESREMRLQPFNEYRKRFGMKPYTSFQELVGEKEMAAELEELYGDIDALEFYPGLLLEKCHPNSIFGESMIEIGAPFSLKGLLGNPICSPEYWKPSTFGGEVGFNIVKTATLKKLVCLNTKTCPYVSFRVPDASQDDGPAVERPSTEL

| fold lower target residence time than ligand 7 (TTR [1]) | Kapp (TTR [2]) [µM] | inhibition at 10 µM (COX-1) [%] | Compound | % tetramer at 72 hrs (of tetramer present at 0 hours) (serum TTR) [%] | Rescue of AC16 cell viability from V122I TTR proteotoxicity (in words) (AC16 cells) | Performance against WT-TTR toxicity in IMR-32 cells (in words) (IMR-32 cells) | koff, fold faster than ligand 7 (TTR [1]) | Kd (human wild type TTR; read-out: Kd1, first site) [µM] | Kd (human wild type TTR; read-out: Kd2, second site) [µM] | ITC binding affinity (in words) (human wild type TTR) | Fibril formation at substoichiometric ligand (in words) (TTR [3]) |
| --- | --- | --- | --- | --- | --- | --- | --- | --- | --- | --- | --- |
| ~40 x | 4.66 |  | O=C(O)Cc1ccccc1Nc1c(Cl)cccc1Cl [diclofenac] |  |  |  |  |  |  |  |  |
| ~ 20 x |  | 94 | O=C(O)c1cccnc1Nc1cccc(C(F)(F)F)c1 [niflumic acid] | 11.5 | performed poorly | performed poorly |  |  |  |  |  |
|  |  |  | O=[N+]([O-])c1cc(O)c(O)c([N+](=O)[O-])c1 [3,5-dinitrocatechol] | 37.6 | performed poorly | performed poorly |  |  |  |  |  |
|  |  |  | O=C(c1cc(O)c(O)c([N+](=O)[O-])c1)c1ccccc1F [Ro 41-0960] |  | completely rescued |  | ~ 5 x | 0.015 | 2 | low nanomolar affinity | dramatically slowed fibril formation |
